Measurements from ChEMBL document CHEMBL4837208, “1,2,4-Triazolo[1,5-a]pyrimidines: Efficient one-step synthesis and functionalization as influenza polymerase PA-PB1 interaction disruptors” (Eur J Med Chem, 2021).

Key:
Influenza A virus [1] = test: Antiviral activity against Influenza A virus A/PR/8/34(H1N1) infected in MDCK cells assessed as inhibition of plaque formation for 48 hrs by plaque reduction assay; assay type: functional, organism-based; conditions: A/Puerto Rico/8/1934(H1N1)
Outline: (§1)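 MDCK monolayers (5 × 10⁵ cells/well, seeded 24 h earlier) washed with serum-free DMEM. Infected with A/PR/8/34 at 40 PFU/well for 1 h at 37 °C, in DMEM with TPCK-trypsin and 0.14% BSA, with compound or DMSO present. Overlay of the same medium plus 1.2% Avicel and compound. At 48 h, fixed with 4% formaldehyde and stained with 0.1% toluidine blue. Plaques counted against DMSO control set at 100%. At least three independent experiments in duplicate.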

[2] = Cytotoxicity against MDCK cells assessed as reduction in cell viability incubated for 48 hrs by MTT assay; assay type: cell-based, Canis lupus familiaris; conditions: dog
Outline: (§2)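 MDCK cells (2 × 10⁴/well) grown 24 h, then given serial compound dilutions or DMSO in DMEM with 10% FBS for 48 h at 37 °C. MTT (5 mg/mL in PBS) added for 4 h. Lysed overnight with 10% SDS/0.01 N HCl, then OD read at 620 nm. CC50 is the concentration reducing viability by 50%. At least three independent experiments in duplicate.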

SARS-CoV-2 = test: microbe, parasite or virus in culture; assay type: functional, organism-based, Vero E6; conditions: Severe acute respiratory syndrome coronavirus 2, Vero C1008
[3] = target: PA/PB1 (Influenza A virus (A/Puerto Rico/8/1934(H1N1)), UniProt P03431+P03433); test: Inhibition of Influenza A virus 6 His-tagged PA (239 to 716 residues) expressed in Escherichia coli BL21 pLysS/GST-tagged PB1 (1 to 25 residues) expressed in Escherichia coli protein-protein interaction using 3.3',5,5' tetramethyl benzidine as substrate by ELISA
Outline: (§3)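 Wells coated with 400 ng 6His-PA(239–716), E. coli BL21(DE3)pLysS-expressed, for 3 h at 37 °C, then blocked with 2% BSA/PBS for 1 h. Then 200 ng GST-PB1(1–25), or GST alone as control, added with compound at various concentrations, overnight at room temperature. Bound PB1 detected with HRP-anti-GST antibody (1:4000 in PBS/2% FBS). IC50 is the concentration halving PA–PB1 binding. At least three independent experiments in duplicate.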

[4] = Cytotoxicity against African green monkey Vero E6 cells assessed as reduction in cell viability incubated for 1 to 2 hrs by MTS assay; assay type: cell-based, Vero C1008; conditions: chlorocebus sabaeus, time 1-2 hrs
Outline: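 Vero E6 cell viability measured by the colorimetric formazan-based MTS assay. Means of duplicate experiments.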

[5] = target: RNA-directed RNA polymerase (Influenza A virus (strain A/Puerto Rico/8/1934 H1N1), UniProt P03428+P03431+P03433); test: Inhibition of RdRP activity in Influenza A virus A/PR/8/34(H1N1) infected in HEK293T cells incubated for 24 hrs by minireplicon based dual luciferase assay; assay type: cell-based, Influenza A virus (A/Puerto Rico/8/1934(H1N1))
Outline: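 HEK293T cells (2 × 10⁵/well) plated overnight. Calcium-phosphate transfected with PB1, PB2, PA and NP plasmids (100 ng each), pPolI-Flu-ffLuc reporter (50 ng) and pRL-SV40 (50 ng), with compound or DMSO. Medium replaced at 5 h with compound-containing DMEM. Dual luciferase read at 24 h post-transfection. Firefly normalised to Renilla, with DMSO set at 100% polymerase activity.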

[6] = target: PA/PB1 (Influenza A virus (A/Puerto Rico/8/1934(H1N1)), UniProt P03431+P03433); test: Inhibition of Influenza A virus PA-PB1 protein-protein interaction by ELISA; assay type: protein assay; outline: as §3
Influenza A virus [7] = test: Antiviral activity against Influenza A virus A/PR/8/34(H1N1) infected in MDCK cells assessed as inhibition of viral replication by plaque reduction assay; assay type: functional, organism-based; conditions: A/Puerto Rico/8/1934(H1N1); outline: as §1
[8] = Cytotoxicity against MDCK cells assessed as reduction in cell viability by MTT assay; assay type: cell-based, Canis lupus familiaris; conditions: dog; outline: as §2

With `Cc1cc(-c2ccccc2)nc2nc(NC(=O)c3ccc(N)cc3)nn12` as the molecule, how does the EC50 (Influenza A virus [1]) read?
Its EC50 is over 100 µM.

What about the CC50 at 48 h [2] of the same molecule?
The CC50 at 48 h was over 250 µM.

And the EC50 (SARS-CoV-2)?
Its EC50 is 44 µM.

With `COC(=O)c1ccccc1NC(=O)c1nc2nc(C)cc(-c3ccccc3)n2n1` as the molecule, how does the IC50 [3] read?
Its IC50 is 26.5 µM.

What about the EC50 (Influenza A virus [1]) of the same molecule?
Its EC50 is over 80 µM.

What about the CC50 at 48 h [2] of the same molecule?
The CC50 at 48 h was over 250 µM.

Which EC50 (Influenza A virus [1]) does the source give for `CCCOc1ccc(C(=O)Nc2nc3nc(-c4ccccc4)cc(C)n3n2)cc1` here?
The EC50 was over 100 µM.

And the CC50 at 48 h [2]?
Its CC50 at 48 h is 247 µM.

And the EC50 (SARS-CoV-2)?
Its EC50 is 65.3 µM.

Which IC50 [3] does the source give for `NC(=O)c1ccccc1NC(=O)c1nc2nccc(-c3ccccc3)n2n1` here?
Its IC50 is 21 µM.

What about the EC50 (Influenza A virus [1]) of the same molecule?
Its EC50 is over 100 µM.

And the CC50 at 48 h [2]?
The CC50 at 48 h was over 250 µM.

With `Cc1cc(-c2ccccc2)nc2nc(NC(=O)c3ccc(O)c(O)c3)nn12` as the molecule, how does the EC50 (Influenza A virus [1]) read?
Its EC50 is over 100 µM.

And the CC50 at 48 h [2]?
The CC50 at 48 h was 112 µM.

And the EC50 (SARS-CoV-2)?
Its EC50 is over 100 µM.

Which results are given for `NC(=O)c1c(NC(=O)c2nc3nccc(-c4ccccc4)n3n2)sc2c1CCCCC2`?
IC50 [3]: 22 µM; EC50 (Influenza A virus [1]): > 60 µM; CC50 at 48 h [2]: > 200 µM

Which results are given for `COC(=O)c1ccccc1NC(=O)c1nc2nc(-c3ccccc3)cc(C)n2n1`?
IC50 [3]: 22.3 µM; EC50 (Influenza A virus [1]): > 100 µM; CC50 at 48 h [2]: > 250 µM

What does the source list for `Cc1cc(-c2ccccc2)nc2nc(C(=O)Nc3ccccc3F)nn12`?
EC50 (Influenza A virus [1]): 83.8 µM; CC50 at 48 h [2]: > 250 µM; EC50 (SARS-CoV-2): 34.5 µM; CC50 [4]: > 100 µM

For `O=C(Nc1nc2nc(-c3ccccc3)ccn2n1)c1ccccc1`, which IC50 [3] is on record?
The IC50 was 165 µM.

And the EC50 (Influenza A virus [1])?
The EC50 was over 100 µM.

And the CC50 at 48 h [2]?
The CC50 at 48 h was over 250 µM.

Which results are given for `Cc1cc(-c2ccccc2)nc2nc(NC(=O)c3ccccc3F)nn12`?
EC50 (Influenza A virus [1]): > 100 µM; CC50 at 48 h [2]: > 250 µM; EC50 (SARS-CoV-2): 30.6 µM

Which results are given for `Cc1cc(-c2ccccc2)n2nc(C(=O)Nc3ccccc3C(=O)O)nc2n1`?
IC50 [3]: 116 µM; EC50 (Influenza A virus [1]): > 100 µM; CC50 at 48 h [2]: > 250 µM

What does the source list for `COc1ccc(C(=O)Nc2nc3nc(-c4ccccc4)cc(C)n3n2)cc1`?
EC50 (Influenza A virus [1]): > 100 µM; CC50 at 48 h [2]: > 250 µM; EC50 (SARS-CoV-2): > 100 µM

Which EC50 (SARS-CoV-2) does the source give for `N#C[C@@]1(c2ccc3c(N)ncnn23)O[C@H](CO)[C@@H](O)[C@H]1O` [GS-441524] here?
The EC50 was 0.89 µM.

With `NC(=O)c1ncn([C@@H]2O[C@H](CO)[C@@H](O)[C@H]2O)n1` [RIBAVIRIN] as the molecule, how does the EC50 (Influenza A virus [1]) read?
Its EC50 is 10 µM.

What about the CC50 at 48 h [2] of the same molecule?
The CC50 at 48 h was over 250 µM.

And the EC50 [5]?
Its EC50 is 16 µM.

Which results are given for `Cc1cc(-c2ccccc2)n2nc(-c3nc4ccccc4c(=O)o3)nc2n1`?
IC50 [3]: 19.5 µM; EC50 (Influenza A virus [1]): 16 µM; CC50 at 48 h [2]: > 250 µM; EC50 [5]: 21 µM

For `Cc1cc(-c2ccccc2)nc2nc(-c3nc4ccccc4c(=O)o3)nn12`, which IC50 [3] is on record?
The IC50 was 123 µM.

And the EC50 (Influenza A virus [1])?
Its EC50 is over 100 µM.

And the CC50 at 48 h [2]?
Its CC50 at 48 h is over 200 µM.

With `NC(=O)c1c(NC(=O)c2nc3ncc(-c4ccccc4)cn3n2)sc2c1CCCCC2` as the molecule, how does the IC50 [3] read?
Its IC50 is 35 µM.

What about the EC50 (Influenza A virus [1]) of the same molecule?
Its EC50 is over 80 µM.

And the CC50 at 48 h [2]?
Its CC50 at 48 h is 100 µM.

Which IC50 [6] does the source give for `COc1ccc(C(=O)Nc2nc3n(n2)C(c2ccccc2)C=C(C)N3)cc1` (configuration not stated) here?
Its IC50 is 171 µM.

What about the EC50 (Influenza A virus [7]) of the same molecule?
The EC50 was over 100 µM.

What about the CC50 [8] of the same molecule?
The CC50 was 240 µM.

For `NC(=O)c1ccccc1NC(=O)c1nc2ncc(-c3ccccc3)cn2n1`, which IC50 [3] is on record?
The IC50 was over 200 µM.

And the EC50 (Influenza A virus [1])?
The EC50 was over 100 µM.

And the CC50 at 48 h [2]?
Its CC50 at 48 h is over 250 µM.

Which results are given for `O=C(Nc1nc2nc(-c3ccccc3)cc(O)n2n1)c1ccccc1`?
IC50 [3]: 21 µM; EC50 (Influenza A virus [1]): > 100 µM; CC50 at 48 h [2]: > 250 µM

For `O=C(Nc1nc2ncc(-c3ccccc3)cn2n1)c1ccccc1`, which IC50 [3] is on record?
The IC50 was over 200 µM.

And the EC50 (Influenza A virus [1])?
Its EC50 is over 100 µM.

What about the CC50 at 48 h [2] of the same molecule?
Its CC50 at 48 h is over 250 µM.

Which results are given for `O=C(Nc1nc2nccc(-c3ccccc3)n2n1)c1ccccc1`?
IC50 [3]: > 200 µM; EC50 (Influenza A virus [1]): > 100 µM; CC50 at 48 h [2]: > 250 µM

For `Cc1cc(-c2ccccc2)nc2nc(NC(=O)c3ccc([N+](=O)[O-])cc3)nn12`, which EC50 (Influenza A virus [1]) is on record?
The EC50 was over 100 µM.

What about the CC50 at 48 h [2] of the same molecule?
The CC50 at 48 h was over 250 µM.

What about the EC50 (SARS-CoV-2) of the same molecule?
Its EC50 is over 100 µM.

Which results are given for `Cc1cc(-c2ccccc2)nc2nc(C(=O)Nc3ccccc3C(=O)O)nn12`?
IC50 [3]: 32 µM; EC50 (Influenza A virus [1]): > 100 µM; CC50 at 48 h [2]: > 250 µM
